Results as given in PubChem BioAssay.
Activity calls are given as the source filed them.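 The calls were made as follows, unless noted: active = viability at or below 10% of carrier control in both of two separate runs; inconclusive = viability at or below 10% in only one of the two runs; inactive = the rest.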

Key:
[1] = reducers of endogenous Her2 protein level, primary screen, SKBR3 breast tumor cells, AlphaScreen, ATP viability (AID 461;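 active = Her2 level under about 52% in both replicate screens, with viability over 70% of control, limit read from the data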;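 as to Her2 level: lower value means less Her2 protein in the cells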;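 as to viability: percent of carrier control wells set as 100% viability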); conditions: 18-24 h, measured here: SKBR3 viability, ATP luminescence, at 10 µM
[2] = target: Receptor tyrosine-protein kinase erbB-2 (Homo sapiens) (UniProt P04626); experiment: as above; conditions: 18-24 h, at 10 µM, stronger effect = lower value
[3] = SK-BR-3 cell growth inhibitors, pilot screen, 24 h, human (AID 572); conditions: SK-BR-3 viability, CellTiter-Glo luminescence, at 10 µM, stronger effect = lower value;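 also: compound exposure lasted between 18 and 24 h rather than exactly 24 h; 100% = carrier-treated control wells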
[4] = HUVEC growth inhibition – cell-based, human, primary screen (AID 575;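 active = viability at or below 30% in both replicate assays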;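 also: 100% = median of untreated cell wells with 0.1% DMSO on each plate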); conditions: HUVEC proliferation, CellTiter-Glo luminescence, 72 h; at 10 µM; stronger effect = lower value
In short: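 Material: primary human umbilical vein endothelial cells / Schedule: 72 h exposure, 37 °C, 5% CO2, 30 min RT equilibration / Signal: ATP-based CellTiter-Glo luminescent read / Read-out basis: percent of median DMSO-control luminescence / Control set: 32 DMSO-only cell-control wells (high), 32 MePR drug-control wells (low) per plate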

[5] = growth inhibitors of H69AR lung tumor, primary screen, human, duplicate replicates (AID 580;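 active = viability at or under a set limit in both replicates, limit being median viability minus 3 SD, cut at about 48% in these data, passing the limit was not always enough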;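 also: 100% = mean luminescence of untreated wells and 0% = no signal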); conditions: H69AR lung tumor cells viability, ATP luminescence, 72 h; at 10 µM; stronger effect = lower value
[6] = reversal of MRP1-mediated doxorubicin resistance, pilot screen, H69AR cells, doxorubicin co-treatment (AID 601;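 active = viability loss from added drug above about 55%, and viability with drug at most 40%, in both replicates, limit read from the data, passing the limit was not always enough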); conditions: CellTiter-Glo, 72 h, at 10 µM; for differential viability (reversal): stronger effect = higher value
[7] = 384-well plate pilot, post-Golgi transport modulator project, inhibition of yeast transport mutant growth (AID 636; in the data active = inhibition above about 31%); conditions: absorbance 615 nm, about 18 h, stronger effect = higher value
[8] = growth suppression of yeast trafficking mutant, preliminary HTS, modulators of trafficking downstream of Golgi apparatus project, 1536-format plate, OD 615 nm (AID 637; in the data active = inhibition above about 30%); conditions: yeast transport mutant growth, absorbance 615 nm, 18 h; stronger effect = higher value
[9] = H69AR cells + 2 uM doxorubicin, measured here: viability with 2 uM doxorubicin, stronger effect = lower value
[10] = H69AR cells, compound alone cytotoxicity

Chain of Receptor tyrosine-protein kinase erbB-2 (Homo sapiens) (P04626 whole entry, looked up): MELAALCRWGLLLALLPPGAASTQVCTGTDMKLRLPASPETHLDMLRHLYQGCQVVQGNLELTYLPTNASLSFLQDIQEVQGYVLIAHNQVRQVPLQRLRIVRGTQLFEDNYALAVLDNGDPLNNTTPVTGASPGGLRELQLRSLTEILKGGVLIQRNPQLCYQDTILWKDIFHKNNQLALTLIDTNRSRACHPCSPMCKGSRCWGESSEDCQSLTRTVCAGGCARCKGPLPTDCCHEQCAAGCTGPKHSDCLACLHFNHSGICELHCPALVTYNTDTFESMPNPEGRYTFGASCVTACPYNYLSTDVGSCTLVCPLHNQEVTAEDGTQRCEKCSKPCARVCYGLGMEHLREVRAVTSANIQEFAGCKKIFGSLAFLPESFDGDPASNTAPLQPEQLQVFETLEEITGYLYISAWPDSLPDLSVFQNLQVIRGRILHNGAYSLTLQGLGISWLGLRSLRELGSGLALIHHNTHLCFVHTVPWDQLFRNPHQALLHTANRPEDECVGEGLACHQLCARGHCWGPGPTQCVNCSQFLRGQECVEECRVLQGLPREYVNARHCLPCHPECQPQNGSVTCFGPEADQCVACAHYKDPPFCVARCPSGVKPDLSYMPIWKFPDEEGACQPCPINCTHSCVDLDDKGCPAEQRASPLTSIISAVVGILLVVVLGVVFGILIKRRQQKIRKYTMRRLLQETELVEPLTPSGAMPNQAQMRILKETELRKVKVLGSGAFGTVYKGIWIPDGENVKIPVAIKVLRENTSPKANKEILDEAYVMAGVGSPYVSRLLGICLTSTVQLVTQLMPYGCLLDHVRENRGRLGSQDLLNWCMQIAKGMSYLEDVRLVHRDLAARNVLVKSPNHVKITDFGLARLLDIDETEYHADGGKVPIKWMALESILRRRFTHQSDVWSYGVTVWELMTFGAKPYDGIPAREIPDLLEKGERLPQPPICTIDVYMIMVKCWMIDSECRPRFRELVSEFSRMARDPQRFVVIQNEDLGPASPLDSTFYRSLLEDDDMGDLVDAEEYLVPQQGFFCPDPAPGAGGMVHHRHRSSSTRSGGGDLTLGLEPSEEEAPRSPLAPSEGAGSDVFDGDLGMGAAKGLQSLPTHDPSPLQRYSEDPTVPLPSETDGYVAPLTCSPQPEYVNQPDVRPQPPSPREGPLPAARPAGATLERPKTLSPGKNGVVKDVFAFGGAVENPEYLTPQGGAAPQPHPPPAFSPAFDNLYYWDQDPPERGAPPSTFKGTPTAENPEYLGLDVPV

| SMILES | viability [1] [%] | Her2 level [2] | viability [3] | viability [4] | viability [5] | differential viability (reversal) ([6]; H69AR cells + 2 uM doxorubicin) | viability [6, 9] [%] | viability [6, 10] [%] | inhibition [7] | inhibition [8] |
| --- | --- | --- | --- | --- | --- | --- | --- | --- | --- | --- |
| CCC(=O)N(Cc1cc2c(C)ccc(C)c2[nH]c1=O)C1CCCCC1 | 86 | 71.5% (inactive) | 86% (inactive) | 79.2% (inactive) | 85.9% (inactive) | -0.72% (inactive) | 86.6 | 85.9 | -6.71% (inactive) | 0.32% (inactive) |
| O=S(=O)(NC1CCCC1)c1ccc(S(=O)(=O)N2CCc3ccccc32)cc1 | 99.5 | 94.5% (inactive) | 99.5% (inactive) | 66.1% (inactive) | 71.5% (inactive) | 1.97% (inactive) | 69.6 | 71.5 | -4.94% (inactive) | -12.4% (inactive) |
| COc1cccc(C2C(C(=O)c3cc4ccccc4o3)=C(O)C(=O)N2CCN(C)C)c1OC (stereo not given) | 104 | 94.5% (inactive) | 104% (inactive) | 96.8% (inactive) | 100% (inactive) | 4.93% (inactive) | 95.4 | 100 | -3.87% (inactive) | 11.3% (inactive) |
| CNC(=O)c1c(O)c2cccc3c2n(c1=O)CC3 | 83.5 | 86% (inactive) | 83.5% (inactive) | 101% (inactive) | 89.5% (inactive) | -5.95% (inactive) | 95.5 | 89.5 | -0.13% (inactive) | -4.52% (inactive) |
| CNC(=O)CC(C(=O)O)c1ccc(OCC(C)C)cc1 (stereo not given) | 90.5 | 102% (inactive) | 90.5% (inactive) | 84.4% (inactive) | 93.9% (inactive) | 4.75% (inactive) | 89.2 | 93.9 | -2.11% (inactive) | 9.84% (inactive) |
| c1cnc2c(SCc3ccc(-c4nnco4)cc3)cccc2c1 | 98.5 | 101% (inactive) | 98.5% (inactive) | 80.7% (inactive) | 97.2% (inactive) | 12.1% (inactive) | 85.2 | 97.2 | -2.03% (inactive) | -12.4% (inactive) |
| CCOC(=O)c1ccc2nc(C)c3c(c2c1)OC(C)C3 (stereo not given) | 92 | 124% (inactive) | 92% (inactive) | 97.1% (inactive) | 87.9% (inactive) | 11% (inactive) | 76.9 | 87.9 | -2.6% (inactive) | -5.67% (inactive) |
| CCOC(=O)C(NC(=O)OC(C)C)(Nc1nccs1)C(F)(F)F (stereo not given) | 89.5 | 96.5% (inactive) | 89.5% (inactive) | 103% (inactive) | 110% (inactive) | 12% (inactive) | 97.6 | 110 | -4.29% (inactive) | 4.44% (inactive) |
| COC(=O)c1sc(NC(=O)c2ccoc2C)nc1C | 110 | 118% (inactive) | 110% (inactive) | 61.8% (inactive) | 75.3% (inactive) | 2.44% (inactive) | 72.9 | 75.3 | -3.07% (inactive) | 8.06% (inactive) |
| CC(C)CCNC(=O)NC(=O)COc1ccccc1C#N | 92.5 | 109% (inactive) | 92.5% (inactive) | 112% (inactive) | 97.1% (inactive) | 7.26% (inactive) | 89.8 | 97.1 | -3.78% (inactive) | -5.4% (inactive) |
| Nc1ncnc(Nc2ccccc2C(F)(F)F)n1 | 93.5 | 110% (inactive) | 93.5% (inactive) | 99.5% (inactive) | 95.6% (inactive) | 2.26% (inactive) | 93.3 | 95.6 | 5.19% (inactive) | -11.2% (inactive) |
| Cc1cc(NC(=O)CSc2nc3ccccc3n2CC(=O)N2CCCCC2)no1 | 78 | 70% (inactive) | 78% (inactive) | 103% (inactive) | 86.2% (inactive) | 8.37% (inactive) | 77.8 | 86.2 | -5.54% (inactive) | 3.61% (inactive) |
| CCc1ccccc1N=C1SCC(=O)N1C | 96.5 | 102% (inactive) | 96.5% (inactive) | 87.9% (inactive) | 97% (inactive) | 10.1% (inactive) | 86.8 | 97 | -6.67% (inactive) | -4.26% (inactive) |
| CC1CN(S(=O)(=O)c2cccc(C(=O)OCc3cc(=O)oc4cc(O)ccc34)c2)CC(C)O1 (stereo not given) | 80.5 | 87% (inactive) | 80.5% (inactive) | 61.1% (inactive) | 78.2% (inactive) | 16.1% (inactive) | 62.1 | 78.2 | -6% (inactive) | -4.43% (inactive) |
| COc1ccc(Cl)cc1Nc1nc(C)cc(=O)[nH]1 | 95 | 86% (inactive) | 95% (inactive) | 80.6% (inactive) | 95.8% (inactive) | 2.12% (inactive) | 93.7 | 95.8 | -3.68% (inactive) | -0.97% (inactive) |
| CCOC(=O)Cc1nn2c(=O)cc(C)nc2s1 | 116 | 111% (inactive) | 116% (inactive) | 102% (inactive) | 102% (inactive) | 2.55% (inactive) | 99.4 | 102 | -1.07% (inactive) | 1.64% (inactive) |
| Cc1cc2cc(CN(CC3CCCO3)C(=O)c3cnccn3)c(=O)[nH]c2cc1C (stereo not given) | 75 | 130% (inactive) | 75% (inactive) | 89.9% (inactive) | 92.3% (inactive) | 6.07% (inactive) | 86.3 | 92.3 | -0.8% (inactive) | -4.59% (inactive) |
| COc1ccccc1Nc1nc(N)nc(CN2CCN(c3ccccc3F)CC2)n1 | 96 | 120% (inactive) | 96% (inactive) | 98.9% (inactive) | 81.3% (inactive) | -8.69% (inactive) | 90 | 81.3 | 1.71% (inactive) | 11.5% (inactive) |
| CCSCCC(NC1=CC(=O)CC(C)(C)C1)C(=O)O (stereo not given) | 92 | 89% (inactive) | 92% (inactive) | 116% (inactive) | 101% (inactive) | 5.77% (inactive) | 94.8 | 101 | 1.58% (inactive) | -3.45% (inactive) |
| CCOc1cc(C2C(C#N)=C(N)OC(C)=C2C(C)=O)cc(Br)c1O (stereo not given) | 114 | 91% (inactive) | 114% (inactive) | 120% (inactive) | 90.3% (inactive) | 6.05% (inactive) | 84.2 | 90.3 | -5.95% (inactive) | -6.83% (inactive) |
| Cn1nnnc1SCSc1nnnn1C | 84 | 83% (inactive) | 84% (inactive) | 95.5% (inactive) | 96.9% (inactive) | 7.5% (inactive) | 89.4 | 96.9 | -5% (inactive) | -0.95% (inactive) |
| C=CCc1cc(C(=O)N2CCCCC2)ccc1O | 104 | 100% (inactive) | 104% (inactive) | 88% (inactive) | 92.3% (inactive) | -15.2% (inactive) | 108 | 92.3 | -2.5% (inactive) | 8.2% (inactive) |
| COc1ccccc1OCC(=O)Nc1ccc(S(=O)(=O)Nc2nc(C)cc(C)n2)cc1 | 90.5 | 184% (inactive) | 90.5% (inactive) | 98.7% (inactive) | 96.3% (inactive) | 7.8% (inactive) | 88.5 | 96.3 | -3.59% (inactive) | -5.5% (inactive) |
| COC(=O)c1ccc(COc2ncnc3c(Cl)cc(Cl)cc23)o1 | 102 | 100% (inactive) | 102% (inactive) | 95.4% (inactive) | 85.9% (inactive) | 18.5% (inactive) | 67.4 | 85.9 | -8.16% (inactive) | -2.73% (inactive) |
| O=c1c2c(-c3ccccc3)csc2nc2n1CCC2 | 81 | 99% (inactive) | 81% (inactive) | 77.2% (inactive) | 79.4% (inactive) | -4.97% (inactive) | 84.4 | 79.4 | 2.84% (inactive) | 29.2% (inactive) |
| Cc1cc2ncn(C(=O)c3c(-c4ccccc4)noc3C)c2cc1C | 102 | 110% (inactive) | 102% (inactive) | 76.8% (inactive) | 81.8% (inactive) | 4.1% (inactive) | 77.7 | 81.8 | 0.13% (inactive) | -6.23% (inactive) |
| O=C1COc2ccc(C(=O)NCc3ccco3)cc2N1 | 95.5 | 86% (inactive) | 95.5% (inactive) | 105% (inactive) | 104% (inactive) | 7.71% (inactive) | 96.1 | 104 | -2.11% (inactive) | -7.26% (inactive) |
| CCSc1nnc(NC(=O)CCNS(=O)(=O)c2cc(Br)cnc2N)s1 | 79.5 | 107% (inactive) | 79.5% (inactive) | 76.8% (inactive) | 107% (inactive) | 1.07% (inactive) | 106 | 107 | -1.04% (inactive) | -0.82% (inactive) |
| C=CCc1c(C)nc(SC)nc1Nc1ccc(C(=O)O)cc1 | 106 | 74.5% (inactive) | 106% (inactive) | 84.2% (inactive) | 86.9% (inactive) | 1.22% (inactive) | 85.7 | 86.9 | -6.89% (inactive) | 3.28% (inactive) |
